Experimental findings from ChEMBL document CHEMBL1250542, “Synthesis and biological evaluation of a series of aromatic bisphosphonates” (Bioorg Med Chem, 2010) are described below.

The target in assay [1] is T1, Geranylgeranyl pyrophosphate synthase (Homo sapiens, UniProt O95749).
T1 sequence (O95749 whole entry): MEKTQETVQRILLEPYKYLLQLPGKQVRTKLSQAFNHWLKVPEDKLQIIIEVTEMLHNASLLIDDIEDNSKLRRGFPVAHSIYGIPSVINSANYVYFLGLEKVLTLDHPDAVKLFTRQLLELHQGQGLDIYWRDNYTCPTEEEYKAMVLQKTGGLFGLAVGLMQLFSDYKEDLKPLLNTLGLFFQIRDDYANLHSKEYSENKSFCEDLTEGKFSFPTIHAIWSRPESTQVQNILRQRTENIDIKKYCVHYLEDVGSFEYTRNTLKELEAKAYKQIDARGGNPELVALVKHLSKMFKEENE
As to the kind of experiment: Inhibition of GST-tagged human recombinant GGDPS expressed in BL21 gold bacteria by liquid scintillation counting. The method, boiled down: (§1)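 Purified recombinant human GGDPS in buffer containing 0.5 mM MgCl₂ and 0.5 mM ZnCl₂ was preincubated with compounds for 10 min. Reactions were started with ¹⁴C-IPP plus FPP and run for 1 h at 37 °C. Products were extracted into water-saturated butanol, washed twice with saturated water, and counted by liquid scintillation. Data are from a single-concentration screen and concentration–response curves with IC₅₀ extrapolated, mean SD, n = 2.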

Assay [2] has as its target T2, Geranylgeranyl pyrophosphate synthase (Homo sapiens) (UniProt O95749).
T2 sequence (whole entry): T1 sequence (O95749 whole entry)
As to the kind of experiment: Inhibition of GST-tagged human recombinant GGDPS expressed in BL21 gold bacteria at 10 uM by liquid scintillation counting. The method, boiled down:
as §1

Assay [3] has as its system K562. As to the kind of experiment: Inhibition in human K562 cells assessed as reduction of RAB6 protein geranylgeranylation after 48 hrs by Western blotting. (In general: In western blotting, separated proteins are transferred to a membrane and probed.)
The target in assay [4] is T3, Farnesyl pyrophosphate synthase (Homo sapiens) (UniProt P14324).
T3 sequence (whole entry): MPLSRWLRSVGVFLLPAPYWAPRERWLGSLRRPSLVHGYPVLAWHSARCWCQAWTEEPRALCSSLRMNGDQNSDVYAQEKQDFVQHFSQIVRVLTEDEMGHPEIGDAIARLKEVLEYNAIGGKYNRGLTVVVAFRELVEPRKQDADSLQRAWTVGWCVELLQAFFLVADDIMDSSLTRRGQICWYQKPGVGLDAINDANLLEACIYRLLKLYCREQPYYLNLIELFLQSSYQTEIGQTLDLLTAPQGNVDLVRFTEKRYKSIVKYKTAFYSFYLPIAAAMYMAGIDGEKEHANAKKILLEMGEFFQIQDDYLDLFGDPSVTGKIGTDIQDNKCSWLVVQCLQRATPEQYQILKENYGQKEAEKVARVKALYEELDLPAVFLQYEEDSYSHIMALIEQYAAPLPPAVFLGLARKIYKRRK
As to the kind of experiment: Inhibition of FDPS in human K562 cells assessed as reduction of Ras protein farnesylation after 48 hrs by Western blotting. It is filed as cell-based. The method, boiled down:
(§2)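 Prenylation in intact cells: K562 cells at 5 × 10⁵ cells/mL were incubated with compounds or lovastatin for 48 h, as a single-concentration screen or a concentration series. Lysates were made in 2% SDS/66 mM Tris and protein was measured by BCA. Samples were resolved on 12% and 15% gels, transferred to PVDF, and probed for pan-Ras, Rap1a or Rab6, with α-tubulin as reference. Detection was by ECL.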

For assay [5], the system named is K562. As to the kind of experiment: Anticancer activity against human K562 cells assessed as inhibition of DNA synthesis by [3H]thymidine incorporation assay. It is filed as functional, cell-based. In short, it runs like this: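 [³H]thymidine (3.75 Ci/mmol in media) was added at 44 or 68 h. At 48 or 72 h, cells were harvested onto glass microfiber paper and incorporated label was scintillation counted. Proliferation is expressed as % of untreated cells, mean S.E., n = 4.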
On the technique in general: Dividing cells build labelled thymidine or BrdU into new DNA.

For assay [6], the system named is K562. As to the kind of experiment: Inhibition of GGTase1 in human K562 cells assessed as reduction of Rap1a protein geranylgeranylation at 50 uM after 48 hrs by Western blotting. In kind it is cell-based. In short, it runs like this: as §2
Assay [7] deals with T2, Geranylgeranyl pyrophosphate synthase (Homo sapiens). As to the kind of experiment: Inhibition of GGDPS in human K562 cells assessed as reduction Rab6 protein geranylgeranylation after 48 hrs by Western blotting in presence GGPP. In kind it is cell-based. The method, boiled down: (§3)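 Add-back assay: K562 cells at 5 × 10⁵ cells/mL were exposed for 48 h to compounds, or to lovastatin, with or without exogenous mevalonate, FPP or GGPP. Lysates were made in 2% SDS/66 mM Tris and protein was measured by BCA. Samples were run on 12% and 15% SDS gels, transferred to PVDF, and immunoblotted for pan-Ras, Rap1a or Rab6, with α-tubulin as reference. Detection was by ECL.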

Assay [8] has the same target. As to the kind of experiment: Inhibition of GGDPS in human K562 cells assessed as reduction Rap1a protein geranylgeranylation after 48 hrs by Western blotting in presence GGPP. It is filed as cell-based. The method, boiled down: as §3
Assay [9] deals with T3, Farnesyl pyrophosphate synthase (Homo sapiens). As to the kind of experiment: Inhibition of FDPS in human K562 cells assessed as reduction Ras protein farnesylation after 48 hrs by Western blotting in presence of mevalonate and FPP. It is filed as cell-based. The method, boiled down: as §3
Assay [10] has as its system K562. As to the kind of experiment: Inhibition of GGTase1 in human K562 cells assessed as reduction of Rap1a protein geranylgeranylation at 12.5 uM after 48 hrs by Western blotting. It is filed as cell-based. The method, boiled down:
as §2

Assay [11] relates to K562. As to the kind of experiment: Inhibition of GGTase1 in human K562 cells assessed as reduction of Rap1a protein geranylgeranylation after 48 hrs by Western blotting. It is filed as cell-based. In short, it runs like this: as §2

Activity calls are given as the source filed them. The rule behind the calls is not given here.

As usually defined, the IC50 is the concentration at which inhibition is half-maximal.

Consider `CC(C)=CCC/C(C)=C/CC(Cc1ccc(CC=C(C)C)cc1)(P(=O)(O)O)P(=O)(O)O`, for which the IC50 in [1] came out at 800 nM. Moreover, in assay [2], the “inhibition activity call (active/not active)” value is “Active”. The inhibition result in [3], in assay [5], in assay [6] and in assay [9] was “Active” throughout. In addition, the inhibition entry in assay [4], in assay [7] and in assay [8] was “inactive” each time.
On to `CC(C)=CCC/C(C)=C/CC(Cc1cccc(CC=C(C)C)c1)(P(=O)(O)O)P(=O)(O)O`, for which the half-inhibitory concentration (IC50) in assay [1] was 250 nM. Also, the “inhibition activity call (active/not active)” value in [2] was “Active”. For the same compound, the inhibition entry in assay [3], in assay [5], in assay [6] and in [9] was “Active” each time. Besides, the inhibition entry in assay [4], in assay [7] and in [8] was “inactive” each time. The result in [10] was Active.
For the compound `CC(C)=CCC/C(C)=C/CC(Cc1cccnc1)(P(=O)(O)O)P(=O)(O)O`, the “inhibition activity call (active/not active)” value in assay [2] is “Active”.
On the same count and under the same terms, with `CC(C)=CCc1ccc(CC(P(=O)(O)O)P(=O)(O)O)cc1` the entry was “inactive”; with `O=P(O)(O)C(Cc1ccccc1)P(=O)(O)O`, “inactive”.
On the same count and under the same terms, to `CC(C)=CCC/C(C)=C/CC(Cc1ccccc1)(P(=O)(O)O)P(=O)(O)O` belongs “Active”; to `CC(C)=CCc1cccc(CC(P(=O)(O)O)P(=O)(O)O)c1`, “inactive”.
On to `CC[C@H](C)C(=O)O[C@H]1C[C@@H](C)C=C2C=C[C@H](C)[C@H](CC[C@@H]3C[C@@H](O)CC(=O)O3)[C@H]21`, for which, in assay [11], the inhibition entry is “Active”. Also, the inhibition entry in [9] is “inactive”.
